# Assay outcomes (PubChem)
# ABCB6 inh 2: ABCB6 transporter inhibitors, primary screen, K562-ABCB6 cells, flow cytometry, MLPCN library; AID 602162, 2011; K562-ABCB6 porphyrin accumulation, 1 h; active compounds read low; fluorescence ratio to DMSO, % at 10 µM; hit rate 0.19% among 360,000; ATP-binding cassette sub-family B member 6 (Homo sapiens), Q9NP58;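 active = fluorescence ratio to DMSO below 75%, the collection mean minus 3 SD; inconclusive = too few cells collected in the well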;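 note: signal is porphyrin accumulated inside mitochondria; lower ratio means ABCB6 inhibition with less porphyrin fluorescence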
# Target sequence (Q9NP58 whole entry, looked up): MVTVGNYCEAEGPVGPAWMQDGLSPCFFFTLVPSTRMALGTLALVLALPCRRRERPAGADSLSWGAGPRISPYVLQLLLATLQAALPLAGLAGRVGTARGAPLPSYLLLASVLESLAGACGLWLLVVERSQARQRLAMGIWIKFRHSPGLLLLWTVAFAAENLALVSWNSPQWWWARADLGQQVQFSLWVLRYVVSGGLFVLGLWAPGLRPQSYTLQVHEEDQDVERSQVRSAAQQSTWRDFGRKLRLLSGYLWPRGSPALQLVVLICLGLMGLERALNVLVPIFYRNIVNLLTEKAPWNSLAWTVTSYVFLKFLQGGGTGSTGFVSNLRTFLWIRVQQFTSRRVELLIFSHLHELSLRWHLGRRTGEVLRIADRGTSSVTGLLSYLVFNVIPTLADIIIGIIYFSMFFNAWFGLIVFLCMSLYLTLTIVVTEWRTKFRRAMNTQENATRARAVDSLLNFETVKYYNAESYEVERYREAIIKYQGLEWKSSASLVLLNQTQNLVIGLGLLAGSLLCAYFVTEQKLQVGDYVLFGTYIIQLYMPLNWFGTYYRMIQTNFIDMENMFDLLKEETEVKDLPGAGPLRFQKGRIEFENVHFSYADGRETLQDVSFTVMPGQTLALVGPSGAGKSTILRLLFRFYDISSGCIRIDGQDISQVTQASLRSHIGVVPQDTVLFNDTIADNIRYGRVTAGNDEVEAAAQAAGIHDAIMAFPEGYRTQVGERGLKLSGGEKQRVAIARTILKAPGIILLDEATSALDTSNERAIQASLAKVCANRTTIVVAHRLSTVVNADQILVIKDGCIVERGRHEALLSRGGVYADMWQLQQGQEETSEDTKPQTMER
# XiGFP reactiv: activators of inactive X chromosome reactivation, primary screen, imaging, XiGFP fibroblasts, GFP high-content imaging, set 2 | XiGFP mouse fibroblasts, % GFP-positive cells imaging, 3 d; cells co-treated with 5-aza-dC sensitizer; scaled so ellipticine positive control = 100% | activation, % at 7.58 µM | hit rate 0.055% among 360,000 | AID 743238, 2013;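 active = mean normalized replicate activation at least 10% and every replicate at or above 10%; inconclusive = only one of the two criteria met; inactive = mean below 10% and not all replicates reach 10%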
#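 Schedule: 3 d treatment, 15 min room-temperature fixation; system: 68-5-11 XiGFP fibroblast line; buffer or medium: DMEM plus 5-aza-dC sensitizer; control set: ellipticine 6 µM positive control; compound: one concentration, pinned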
# Myeloid diff 2: induction of myeloid progenitor differentiation, primary screen, cell-based, flow cytometry, MLPCN library. calls only at 10 µM. hit rate 1% among 360,000. ER-HoxA9 myeloid progenitors, lysozyme-GFP differentiation;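 active = normalized GFP-positive differentiation at or above the plate's own cutoff, the solvent-only control mean plus 3 SD; inconclusive = no clear call, values can overlap the other calls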;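 note: cells exposed to compound for four days before flow analysis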
# ABCB6 blocker 1: ABCB6 transporter inhibitors, confirmation, K562-ABCB6 cells, flow cytometry, cherry pick 1 | ratio response (% of DMSO), % at 10 µM | shares compounds with ABCB6 inh 2 | K562-ABCB6 porphyrin accumulation, 1 h; active compounds read low | 700 tested, under 10 active | AID 602430, 2012;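 active = repeat-averaged ratio response below 75% of DMSO, the collection mean minus 3 SD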;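 note: median porphyrin fluorescence at 575 nm with 488 nm excitation from mitochondria; lower ratio means less porphyrin signal so ABCB6 inhibition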
# K562 vector FC: empty-vector K562 compound effect – cell-based, flow cytometry, cherry pick set 2, counter-screen for ABCB6 inhibitor project, dose response; shares compounds with ABCB6 inh 2; K562 empty-vector cells, flow cytometry fluorescence, 1 h; percent response (fluorescence), % at 100 µM; 25 tested, under 10 active;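 active = compounds whose half-maximal effective concentration is below 100 µM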
# Numbers stand for hits; 0 = inactive; ? = inconclusive; - = no result shown. The full list was thinned out, with hits kept by preference.
SMILES,ABCB6 inh 2,XiGFP reactiv,Myeloid diff 2,ABCB6 blocker 1,others
COc1ccc(CN(C)C[C@@H]2OCCCC[C@H](C)Oc3ccc(NS(=O)(=O)c4c(C)noc4C)cc3C(=O)N([C@@H](C)CO)C[C@H]2C)cc1,-,0,-,-,
COc1cccc(OC)c1C(=O)Nc1sc2c(c1C(N)=O)CCN(Cc1ccccc1)C2,0,0,0,-,
COc1ccc(NC(=O)c2sc3nc4n(c(=O)c3c2C)CCC4)c(OC)c1,-,-,-,0,
Cc1ccc(S(=O)(=O)N(C)C[C@H]2Oc3ccc(NC(=O)Nc4ccc(C(F)(F)F)cc4)cc3C(=O)N([C@H](C)CO)C[C@@H]2C)cc1,-,0,-,-,
CCOC(=O)Cc1csc(NC(=O)CC)n1,0,-,0,-,
N#CC1=C(N)Oc2cc(N)ccc2C1c1ccc(F)cc1 (stereo not given),0,-,0,-,
Cc1c(C(=O)Nc2ccc(S(N)(=O)=O)cc2)oc2ccc(Cl)cc12,0,0,0,-,
COc1ccc(N2C(=O)C3CCCN3C2c2ccc(Cl)cc2)cc1 (stereo not given),0,0,0,-,
COc1ccc2c3c(n(C)c2c1)[C@H](CO)N(C)CC31CCN(S(C)(=O)=O)CC1,-,0,-,-,
COc1ccc(OC)c(S(=O)(=O)N2CCC(C(=O)NCc3ccccn3)CC2)c1,73.0,0,0,0,
O=C(C1CC1)N1CC2(C1)[C@H](c1ccccc1)[C@@H](CO)N2Cc1ccccc1F,-,0,-,-,
COc1ccccc1C(=O)Nc1ccnn1C1CCN(C(=O)c2ccoc2)CC1,74,0,0,0,
COc1ccc(OC)c(NC(=O)c2nc(S(=O)(=O)Cc3ccccc3)ncc2Cl)c1,0,0,?,-,K562 vector FC=0
CCN(CC)S(=O)(=O)c1cccc(NC(=O)CCSc2ccc(Cl)cc2)c1,0,0,0,-,
COc1ccc(S(=O)(=O)n2ccc(C(C)Oc3ccc(-c4ccccc4)c(F)c3)n2)cc1 (stereo not given),0,-,0,-,
CCCC#Cc1cnc2c(c1)C(=O)N([C@@H](C)CO)C[C@@H](C)[C@@H](CN(C)S(=O)(=O)c1ccccc1)O2,-,0,-,-,
COc1ccc(NC(=O)Nc2ccc3c(c2)C(=O)N([C@H](C)CO)C[C@@H](C)[C@@H](CN(C)S(=O)(=O)c2ccccc2)OCCCC[C@H](C)O3)cc1,-,0,-,-,
O=C(CSc1nnc(-c2ccc(F)cc2)o1)Nc1ccc(S(=O)(=O)N2CCCCCC2)cc1,31,-,0,0,
COc1cccc(CN2CC3(C2)[C@H](c2ccccc2)[C@@H](CO)N3Cc2cccc(OC)c2)c1,-,0,-,-,
CCN1CCN(S(=O)(=O)c2ccc(OC)c(Br)c2)CC1,74.0,-,0,0,
O=C(OCc1ccc(F)cc1)c1ccc2c(c1)-c1ccccc1C2=O,0,-,0,-,
CCCc1ccc(OCCNC(=O)CC)cc1,0,-,0,-,
CO[C@@H]1CN(C)C(=O)c2ccc(NC(C)=O)cc2OC[C@H](C)N(C(=O)c2ccncc2)C[C@@H]1C,-,0,-,-,
Cc1nc2c(F)c(F)c(C(F)(F)F)c(F)c2[nH]1,69,-,0,0,
COc1ccccc1OCc1nnc(SCC(=O)N2CCCCC2)o1,0,0,0,-,
SMILES,ABCB6 inh 2,XiGFP reactiv,Myeloid diff 2,ABCB6 blocker 1,others
COc1ccccc1OCc1nnc(SCC(=O)N2CCCC2)o1,0,0,0,-,
C[C@@H](C(=O)NCc1ccccc1)[C@@H]1C[C@@]1(C)[C@@H](NC(=O)OCc1ccccc1)c1ccccc1,0,0,0,-,
Cc1[nH]n(-c2ccccc2)c(=O)c1CCOC(=O)c1cccc(C(F)(F)F)c1,0,-,0,-,
CO[C@@H]1CN(C)C(=O)c2ccc(NC(=O)C3CC3)cc2OC[C@@H](C)N(C(=O)CN2CCOCC2)C[C@@H]1C,-,0,-,-,
COc1ccc(CCCNC(=O)C2(C)Cc3c(-c4ccc(C(N)=O)cc4)ccnc3O2)cc1 (stereo not given),71.0,0,0,0,
C[C@H](NC(=O)C[C@@H]1CC[C@H](NC(=O)CN2CCOCC2)[C@@H](CO)O1)c1ccccc1,-,0,-,-,
S=C(NCc1ccccc1)NC1CCCc2ccccc21 (stereo not given),0,0,0,-,
CCn1c(SCC(=O)Nc2nc3ccc(OC)cc3s2)nc2c1c(=O)n(C)c(=O)n2C,72,-,0,0,
O=C(C[C@@H]1CC[C@@H](NC(=O)c2cccc(F)c2)[C@@H](CO)O1)Nc1nccs1,-,0,-,-,
O=C(c1cc(-c2ccncc2)nc2ccccc12)N1CCN(c2ccccn2)CC1,69,-,0,0,
CCOC(=O)c1c(NC(=O)CCN2C(=O)c3ccccc3C2=O)sc(C(=O)OC(C)C)c1C,70,-,0,0,
COc1ccc(CN(C)C[C@@H]2Oc3c(NS(=O)(=O)c4ccc(Cl)cc4)cccc3C(=O)N([C@@H](C)CO)C[C@@H]2C)cc1,-,0,-,-,
COc1cccc(-c2nnc(SCC3CNC(=O)O3)n2-c2ccc(Cl)cc2)c1 (stereo not given),67,0,0,0,
CCN(CC)Cc1c(NC(=O)c2ccccc2)sc(C)c1C,0,0,0,-,
CC(C)c1ccc([N+](=O)[O-])cc1S(=O)(=O)N1CCN(C)CC1,72.0,0,0,0,
COc1ccc(C)cc1NC(=O)COCC(=O)O,69,-,0,0,
CCCN1C(=O)/C(=C/c2ccncc2)SC1=S,0,0,0,-,
CN1c2ccccc2C(C)(C)C12C=Nc1c(cc(N3CCOCC3)c3ccccc13)O2 (stereo not given),0,-,0,-,
CCCC#Cc1ccc2c(c1)O[C@H](CN(C)C(=O)C1CCCCC1)[C@H](C)CN([C@@H](C)CO)S2(=O)=O,-,0,-,-,
CC1(C)OC(=O)C(=CNc2ccc(F)cc2)C(=O)O1,0,-,0,-,
Cc1ccc2[nH]c(C(=O)O)c(-c3ccccc3)c2c1,0,-,0,-,
Cn1cnc(S(=O)(=O)N[C@H]2CC[C@H](CC(=O)Nc3ccc(-c4ccccc4)cc3)O[C@H]2CO)c1,-,0,-,-,
CN1C(=O)c2cc(NC(=O)C3CCOCC3)ccc2OC[C@@H]2O[C@H](CC(=O)NCC3CC3)CC[C@@H]21,-,0,-,-,
COc1ccc2cc(-c3ccccc3)c(=O)oc2c1,0,0,0,-,
O=C(c1cccs1)N1CCC(c2nc3c(nnn3Cc3cccc(Cl)c3)c(=O)[nH]2)CC1,0,0,0,0,
O=C(Nc1ccc(-n2nncc2-c2ccco2)cc1)c1cccc(F)c1,58,-,0,0,
O=C(c1ccncc1)N1C[C@H]2[C@@H](c3ccccc31)[C@@H](CO)N2C(=O)Nc1ccc(F)cc1,-,0,-,-,
